The results in this text go back to ChEMBL document CHEMBL5653631, “A Potent and Selective ULK1 Inhibitor Suppresses Autophagy and Sensitizes Cancer Cells to Nutrient Stress” (iScience, 2018).

Experiment [1] addresses RAC-beta serine/threonine-protein kinase (Homo sapiens) (UniProt P31751). Briefly: Inhibition of human recombinant AKT2 at 40 nM in presence of ATP by radiometric assay relative to control. The method in brief:
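Panel of 327 recombinant human kinases in radiometric activity assays, each screened in duplicate at a single inhibitor concentration; percent activity remaining relative to vehicle control, percent inhibition taken as 100 minus activity remaining.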

In experiment [2] the target is T1, Mitogen-activated protein kinase kinase kinase kinase 2 (Homo sapiens) (UniProt Q12851).
T1 sequence (whole entry): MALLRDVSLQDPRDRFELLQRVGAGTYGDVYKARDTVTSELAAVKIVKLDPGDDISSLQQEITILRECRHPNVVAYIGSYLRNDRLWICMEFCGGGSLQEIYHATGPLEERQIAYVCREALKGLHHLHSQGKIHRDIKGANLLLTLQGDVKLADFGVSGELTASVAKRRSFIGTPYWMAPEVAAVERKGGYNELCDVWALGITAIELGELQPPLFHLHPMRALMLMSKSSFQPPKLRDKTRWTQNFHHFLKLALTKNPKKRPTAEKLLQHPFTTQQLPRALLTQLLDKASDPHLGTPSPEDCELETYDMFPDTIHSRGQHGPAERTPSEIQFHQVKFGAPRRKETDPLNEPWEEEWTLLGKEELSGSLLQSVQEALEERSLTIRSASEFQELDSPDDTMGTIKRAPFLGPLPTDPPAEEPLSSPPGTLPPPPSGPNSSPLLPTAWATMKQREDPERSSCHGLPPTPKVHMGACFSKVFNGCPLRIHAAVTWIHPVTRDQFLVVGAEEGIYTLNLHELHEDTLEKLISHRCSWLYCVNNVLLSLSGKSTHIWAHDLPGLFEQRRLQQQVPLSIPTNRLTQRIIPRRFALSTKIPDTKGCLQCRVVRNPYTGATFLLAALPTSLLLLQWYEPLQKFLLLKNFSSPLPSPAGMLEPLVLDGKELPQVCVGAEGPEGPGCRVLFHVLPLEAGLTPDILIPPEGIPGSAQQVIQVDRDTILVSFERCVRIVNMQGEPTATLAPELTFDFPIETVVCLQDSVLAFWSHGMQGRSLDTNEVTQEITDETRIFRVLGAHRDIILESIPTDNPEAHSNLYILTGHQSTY
Put plainly: Inhibition of human recombinant GCK at 40 nM related to control ULK1.

Experiment [3] concerns the target T2, Serine/threonine-protein kinase D3 (Homo sapiens) (UniProt O94806).
T2 sequence (whole entry): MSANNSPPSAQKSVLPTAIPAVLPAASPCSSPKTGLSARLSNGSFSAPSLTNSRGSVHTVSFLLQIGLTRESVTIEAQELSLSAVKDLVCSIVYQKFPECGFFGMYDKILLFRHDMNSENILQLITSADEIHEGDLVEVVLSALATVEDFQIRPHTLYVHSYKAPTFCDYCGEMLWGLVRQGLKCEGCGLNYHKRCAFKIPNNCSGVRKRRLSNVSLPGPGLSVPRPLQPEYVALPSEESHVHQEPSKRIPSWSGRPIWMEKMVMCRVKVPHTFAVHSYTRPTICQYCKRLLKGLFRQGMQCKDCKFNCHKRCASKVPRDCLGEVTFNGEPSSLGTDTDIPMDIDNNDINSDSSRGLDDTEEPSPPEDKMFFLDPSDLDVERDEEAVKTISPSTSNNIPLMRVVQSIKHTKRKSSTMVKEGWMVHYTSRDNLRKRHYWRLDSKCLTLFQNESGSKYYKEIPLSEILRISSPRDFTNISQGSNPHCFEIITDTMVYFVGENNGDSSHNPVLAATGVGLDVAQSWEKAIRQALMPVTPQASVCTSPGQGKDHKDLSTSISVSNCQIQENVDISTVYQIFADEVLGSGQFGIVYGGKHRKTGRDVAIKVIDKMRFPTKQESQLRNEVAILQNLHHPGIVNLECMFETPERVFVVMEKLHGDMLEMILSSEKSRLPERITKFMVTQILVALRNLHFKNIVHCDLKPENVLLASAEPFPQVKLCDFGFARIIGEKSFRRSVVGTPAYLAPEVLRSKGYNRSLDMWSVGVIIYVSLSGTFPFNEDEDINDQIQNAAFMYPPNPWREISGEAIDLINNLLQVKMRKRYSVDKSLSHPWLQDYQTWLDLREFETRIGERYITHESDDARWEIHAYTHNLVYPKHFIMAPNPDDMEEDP
Put plainly: Inhibition of human recombinant PKD3 at 40 nM in presence of ATP by radiometric assay relative to control.

Experiment [4] concerns the target Rho-associated protein kinase 1 (Homo sapiens) (UniProt Q13464). Briefly: Inhibition of human recombinant ROCK1 at 500 nM in presence of ATP by radiometric assay relative to control.
Experiment [5] concerns the target Calcium/calmodulin-dependent protein kinase type II subunit alpha (Homo sapiens) (UniProt Q9UQM7). Put plainly: Inhibition of human recombinant CaMK2a at 500 nM related to control ULK1.
For experiment [6], the target named is Protein kinase C delta type (Homo sapiens) (UniProt Q05655). Briefly: Inhibition of human recombinant PKCd at 500 nM related to control ULK1.
In experiment [7] the target is Epidermal growth factor receptor (Homo sapiens) (UniProt P00533). Briefly: Inhibition of human recombinant EGFR at 15 nM in presence of ATP by radiometric assay relative to control.
Experiment [8] has as its target Ribosomal protein S6 kinase alpha-2 (Homo sapiens) (UniProt Q15349). Briefly: Inhibition of human recombinant RSK3 at 15 nM in presence of ATP by radiometric assay relative to control.
Experiment [9] concerns the target Death-associated protein kinase 1 (Homo sapiens) (UniProt P53355). Put plainly: Inhibition of human recombinant DAPK1 at 15 nM in presence of ATP by radiometric assay relative to control.
Experiment [10] addresses Ribosomal protein S6 kinase alpha-1 (Homo sapiens) (UniProt Q15418). Briefly: Inhibition of human recombinant RSK1 at 15 nM related to control ULK1.

Molecules are shown by their SMILES.

RAC-beta serine/threonine-protein kinase (Homo sapiens), sequence (P31751 whole entry): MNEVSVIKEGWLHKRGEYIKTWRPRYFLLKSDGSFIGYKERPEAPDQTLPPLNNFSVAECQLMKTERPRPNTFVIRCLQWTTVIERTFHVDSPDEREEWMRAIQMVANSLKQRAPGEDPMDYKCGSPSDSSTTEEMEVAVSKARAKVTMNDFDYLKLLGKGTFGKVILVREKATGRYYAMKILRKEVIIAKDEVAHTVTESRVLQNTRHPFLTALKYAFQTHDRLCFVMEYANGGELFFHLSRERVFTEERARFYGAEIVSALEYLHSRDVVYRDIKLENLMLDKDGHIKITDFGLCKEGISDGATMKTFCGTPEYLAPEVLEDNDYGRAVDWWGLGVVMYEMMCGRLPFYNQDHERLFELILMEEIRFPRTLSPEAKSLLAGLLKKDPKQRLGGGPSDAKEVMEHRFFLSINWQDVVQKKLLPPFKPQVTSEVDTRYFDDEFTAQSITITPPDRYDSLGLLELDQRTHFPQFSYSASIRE
Epidermal growth factor receptor (Homo sapiens), sequence (P00533 whole entry): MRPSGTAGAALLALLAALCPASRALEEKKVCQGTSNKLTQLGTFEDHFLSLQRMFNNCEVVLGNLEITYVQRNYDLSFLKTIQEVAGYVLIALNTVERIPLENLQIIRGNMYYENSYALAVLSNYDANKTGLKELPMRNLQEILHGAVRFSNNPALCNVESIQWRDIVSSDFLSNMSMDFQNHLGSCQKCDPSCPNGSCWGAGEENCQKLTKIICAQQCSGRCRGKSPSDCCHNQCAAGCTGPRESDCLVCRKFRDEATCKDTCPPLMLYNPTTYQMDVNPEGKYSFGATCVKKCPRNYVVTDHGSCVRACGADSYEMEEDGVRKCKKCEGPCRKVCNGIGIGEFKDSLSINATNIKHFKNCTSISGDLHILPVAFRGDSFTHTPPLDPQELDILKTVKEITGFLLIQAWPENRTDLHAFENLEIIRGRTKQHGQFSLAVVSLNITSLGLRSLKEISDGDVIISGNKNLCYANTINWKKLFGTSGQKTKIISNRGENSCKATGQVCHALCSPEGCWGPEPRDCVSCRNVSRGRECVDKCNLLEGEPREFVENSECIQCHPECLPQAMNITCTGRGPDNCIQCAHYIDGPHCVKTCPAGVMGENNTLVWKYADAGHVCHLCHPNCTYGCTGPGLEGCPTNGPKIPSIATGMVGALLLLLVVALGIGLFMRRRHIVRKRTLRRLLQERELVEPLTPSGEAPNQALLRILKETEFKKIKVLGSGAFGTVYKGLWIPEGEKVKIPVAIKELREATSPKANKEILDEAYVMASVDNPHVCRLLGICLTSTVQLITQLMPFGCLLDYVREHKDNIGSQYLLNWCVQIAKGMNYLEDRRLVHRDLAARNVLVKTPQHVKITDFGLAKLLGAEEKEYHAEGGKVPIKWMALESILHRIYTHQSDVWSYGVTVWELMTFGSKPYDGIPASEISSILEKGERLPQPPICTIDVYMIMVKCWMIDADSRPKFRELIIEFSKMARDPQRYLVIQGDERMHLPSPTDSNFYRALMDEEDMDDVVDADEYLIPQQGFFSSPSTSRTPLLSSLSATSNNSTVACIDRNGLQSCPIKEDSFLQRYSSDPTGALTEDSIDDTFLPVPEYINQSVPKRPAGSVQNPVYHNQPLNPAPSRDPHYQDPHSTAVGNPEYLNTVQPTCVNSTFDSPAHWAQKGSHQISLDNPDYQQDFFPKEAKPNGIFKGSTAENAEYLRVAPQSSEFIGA
Protein kinase C delta type (Homo sapiens), sequence (Q05655 whole entry, looked up): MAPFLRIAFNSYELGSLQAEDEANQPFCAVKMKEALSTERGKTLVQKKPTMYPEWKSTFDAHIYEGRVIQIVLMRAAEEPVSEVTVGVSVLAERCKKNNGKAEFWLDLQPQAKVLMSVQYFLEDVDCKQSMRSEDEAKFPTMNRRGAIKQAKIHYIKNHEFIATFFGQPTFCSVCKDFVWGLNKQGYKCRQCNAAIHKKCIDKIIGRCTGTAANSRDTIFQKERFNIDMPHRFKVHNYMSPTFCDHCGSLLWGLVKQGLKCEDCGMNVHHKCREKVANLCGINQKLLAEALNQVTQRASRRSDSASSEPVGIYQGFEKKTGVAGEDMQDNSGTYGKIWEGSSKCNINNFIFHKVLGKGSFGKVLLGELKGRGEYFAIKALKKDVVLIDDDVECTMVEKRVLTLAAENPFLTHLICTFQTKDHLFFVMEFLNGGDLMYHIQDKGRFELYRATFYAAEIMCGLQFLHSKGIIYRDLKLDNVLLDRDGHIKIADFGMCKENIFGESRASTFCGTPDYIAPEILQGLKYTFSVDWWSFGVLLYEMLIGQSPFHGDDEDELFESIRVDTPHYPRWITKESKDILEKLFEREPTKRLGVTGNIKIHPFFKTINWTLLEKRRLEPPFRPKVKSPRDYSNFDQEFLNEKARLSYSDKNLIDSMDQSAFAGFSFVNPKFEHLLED
Ribosomal protein S6 kinase alpha-1 (Homo sapiens), sequence (Q15418 whole entry): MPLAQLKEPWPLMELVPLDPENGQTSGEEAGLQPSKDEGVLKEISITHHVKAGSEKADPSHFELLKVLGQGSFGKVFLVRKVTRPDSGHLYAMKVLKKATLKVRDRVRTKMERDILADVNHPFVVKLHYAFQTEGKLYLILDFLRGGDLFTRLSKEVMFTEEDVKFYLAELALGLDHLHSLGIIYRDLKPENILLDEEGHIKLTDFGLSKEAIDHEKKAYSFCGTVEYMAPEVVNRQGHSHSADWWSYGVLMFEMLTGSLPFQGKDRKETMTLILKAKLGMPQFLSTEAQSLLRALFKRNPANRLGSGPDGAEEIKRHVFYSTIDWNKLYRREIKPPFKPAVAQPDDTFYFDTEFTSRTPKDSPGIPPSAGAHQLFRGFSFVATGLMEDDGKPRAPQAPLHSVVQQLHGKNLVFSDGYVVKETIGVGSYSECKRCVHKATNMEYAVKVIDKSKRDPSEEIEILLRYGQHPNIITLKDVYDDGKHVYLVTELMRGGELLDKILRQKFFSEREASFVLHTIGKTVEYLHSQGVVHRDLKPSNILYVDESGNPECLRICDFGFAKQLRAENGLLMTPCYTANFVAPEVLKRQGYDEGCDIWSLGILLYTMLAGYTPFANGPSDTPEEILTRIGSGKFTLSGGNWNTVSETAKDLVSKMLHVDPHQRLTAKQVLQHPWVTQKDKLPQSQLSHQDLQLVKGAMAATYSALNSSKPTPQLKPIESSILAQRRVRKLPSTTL
Death-associated protein kinase 1 (Homo sapiens), sequence (P53355 whole entry, looked up): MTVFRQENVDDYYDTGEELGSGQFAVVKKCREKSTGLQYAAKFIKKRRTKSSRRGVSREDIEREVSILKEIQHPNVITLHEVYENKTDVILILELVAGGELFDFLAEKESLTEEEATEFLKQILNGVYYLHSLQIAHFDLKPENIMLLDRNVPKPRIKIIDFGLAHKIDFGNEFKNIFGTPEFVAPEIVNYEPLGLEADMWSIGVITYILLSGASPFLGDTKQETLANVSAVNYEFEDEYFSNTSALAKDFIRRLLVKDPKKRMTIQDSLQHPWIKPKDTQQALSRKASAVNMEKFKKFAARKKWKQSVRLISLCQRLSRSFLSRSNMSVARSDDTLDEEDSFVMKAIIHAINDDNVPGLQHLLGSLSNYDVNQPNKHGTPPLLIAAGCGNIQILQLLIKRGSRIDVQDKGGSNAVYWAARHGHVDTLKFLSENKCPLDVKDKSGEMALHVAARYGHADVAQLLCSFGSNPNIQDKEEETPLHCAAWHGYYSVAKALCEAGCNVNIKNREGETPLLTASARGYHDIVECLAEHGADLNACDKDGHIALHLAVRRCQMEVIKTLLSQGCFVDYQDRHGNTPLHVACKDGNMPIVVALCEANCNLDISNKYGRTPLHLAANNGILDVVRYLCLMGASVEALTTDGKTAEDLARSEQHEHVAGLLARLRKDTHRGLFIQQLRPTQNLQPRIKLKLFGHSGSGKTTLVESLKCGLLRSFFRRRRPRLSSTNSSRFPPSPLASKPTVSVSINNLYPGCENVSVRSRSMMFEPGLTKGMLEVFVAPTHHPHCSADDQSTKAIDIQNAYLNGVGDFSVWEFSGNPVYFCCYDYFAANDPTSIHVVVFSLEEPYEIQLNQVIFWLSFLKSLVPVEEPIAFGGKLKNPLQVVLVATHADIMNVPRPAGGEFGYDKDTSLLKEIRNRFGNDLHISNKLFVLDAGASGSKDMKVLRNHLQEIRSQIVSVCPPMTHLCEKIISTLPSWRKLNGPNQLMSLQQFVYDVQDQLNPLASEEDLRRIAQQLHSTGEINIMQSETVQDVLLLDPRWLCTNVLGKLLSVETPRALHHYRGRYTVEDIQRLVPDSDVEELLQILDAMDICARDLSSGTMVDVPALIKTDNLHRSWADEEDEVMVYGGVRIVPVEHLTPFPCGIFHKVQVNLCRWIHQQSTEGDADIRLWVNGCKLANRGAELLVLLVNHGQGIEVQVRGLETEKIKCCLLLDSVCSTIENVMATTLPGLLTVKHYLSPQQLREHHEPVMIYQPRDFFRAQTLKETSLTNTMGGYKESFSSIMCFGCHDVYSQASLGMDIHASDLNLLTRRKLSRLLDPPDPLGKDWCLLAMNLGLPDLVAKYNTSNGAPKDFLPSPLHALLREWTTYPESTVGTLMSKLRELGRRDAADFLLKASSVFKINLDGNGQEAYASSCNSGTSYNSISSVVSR
Calcium/calmodulin-dependent protein kinase type II subunit alpha (Homo sapiens), sequence (Q9UQM7 whole entry): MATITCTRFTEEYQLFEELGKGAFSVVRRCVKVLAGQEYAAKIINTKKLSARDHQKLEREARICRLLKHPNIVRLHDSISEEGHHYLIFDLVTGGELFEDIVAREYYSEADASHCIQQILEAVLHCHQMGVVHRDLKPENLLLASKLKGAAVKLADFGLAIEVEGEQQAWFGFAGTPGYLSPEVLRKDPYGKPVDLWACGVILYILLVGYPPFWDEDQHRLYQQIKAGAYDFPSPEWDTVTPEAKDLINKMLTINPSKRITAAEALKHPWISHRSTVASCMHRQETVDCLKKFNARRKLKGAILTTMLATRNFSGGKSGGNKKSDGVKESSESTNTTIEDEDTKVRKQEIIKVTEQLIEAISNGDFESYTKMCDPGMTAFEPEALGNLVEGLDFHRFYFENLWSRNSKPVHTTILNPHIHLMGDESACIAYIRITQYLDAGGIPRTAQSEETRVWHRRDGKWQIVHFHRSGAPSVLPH

`O=C(N[C@@H](C1CC1)C(F)(F)F)c1cc(-c2cnn3cc(-c4ccc(F)cc4)cnc23)cs1`: the results for the inhibition in experiment [1] and in experiment [3] were 10% and 7%, respectively. In addition, the fold change (FC) in experiment [2] amounted to 0.

`CNC(=O)c1ccccc1Oc1nc(Nc2cc(OC)c(OC)c(OC)c2)ncc1Br`: the inhibition in [4] was 0%. Moreover, the fold change (FC) in experiment [5] worked out at 0; in [6], 0.04.

With `CC(C)[C@H](NC(=O)c1cc(-c2cnn3cc(-c4ccc(OCCN5CCCCC5)cc4)cnc23)cs1)C(F)(F)F`, the inhibition was determined as 3% in experiment [7], 3% in experiment [8] and 4% in experiment [9]. Moreover, the fold change (FC) in [10] came to 0.26.
